Screening data deposited in PubChem BioAssay by Broad Institute.
GSIS activator: primary screen for activators of insulin secretion dependent on glucose, INS-1E cells, GLuc reporter luminescence; activation, % at 16.6 µM; INS-1E GLuc reporter insulin secretion, 2-3 h; 370,000 tested, 0.61% active; AID 743287;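 active = lowest replicate activation of at least 40%, so every replicate reaches that level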;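 also: 0% = median of neutral control wells and 100% = median of IBMX positive control wells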
miR-122 sensor: inhibitors of miR-122 in Huh7 cells | Huh7 miR-122 Renilla luciferase sensor, 48 h; neutral wells = 0, positive control = 100 | activation (reporter increase), % at 12.5 µM | 340,000 tested, 0.3% active | AID 602342;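 active = mean replicate activation score at least 90 and every replicate individually at or above 90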;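 also: higher luciferase means less miR-122 activity so hits act as miR-122 inhibitors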
Env fusion inh: HIV envelope-mediated fusion inhibition. 360,000 tested, 1.1% active. inhibition, % at 12.3 µM. HeLa-JRFL Env/CEM21 cell fusion, luciferase. AID 651610;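 active = mean replicate inhibition score of at least 50 and every replicate individually at or above 50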;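 also: 0% = plate neutral controls and 100% = maraviroc near 300 nM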
F508del corr: correctors of CFTR F508del function in bronchial epithelial cells; CFBE cells, YFP halide quenching; stimulated with forskolin plus potentiator P3; % fluorescence drop versus neutral controls; activity (quench increase), % at 7.58 µM; 350,000 tested, 0.36% active;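 active = mean added fluorescence quench of at least 8% versus neutral control, with both replicates also reaching 8%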;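 also: cells transiently co-express mutant CFTR-F508del with the halide-sensitive YFP; corrector assay measuring rescue of mutant channel to the surface after 24 h compound exposure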
Ecoli rRNA inh: selective bacterial rRNA inhibition in E. coli | 350,000 tested, 1.6% active | E. coli WT GFP vs humanized-ribosome RFP mutants, fluorescence, 24 h; stronger effect = lower value; DMSO median 0, no signal -100 | GFP signal change (wild-type ribosome), % (concentration not given with the values);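 active = significant combined selectivity score with lowered wild-type GFP, culture density cut under 30%, mutant RFP and density less affected; inactive = any of these conditions unmet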
Cneo AK release: Cryptococcus neoformans lysis via adenylate kinase release; C. neoformans lysis, adenylate kinase release luminescence, 4 h; normalised: neutral wells 0, clomiphene wells 100; lysis activity, % at 15 µM; 360,000 tested, 0.2% active; AID 651654;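 active = mean lysis activity across replicates of at least 80%, whatever share of replicates individually reach that level; inactive = mean lysis activity below 80%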
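Test system: log-phase Cryptococcus neoformans yeast cells. Input: 5 × 10^6 yeast cells/mL. Medium: fresh YPD growth medium. Doses: single dose. Incubation: static 4 h at 37 °C with compound, 1 h detection. Measured by: luminescent adenylate kinase detection reagent. Read-out: signal increase indicating cell lysis. Benchmarks: Clomiphene.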
* marks the source's active call; other numbers are inactive results; . = no result shown; ! = a repeat was not active; [ ] = remark or other dose. An excerpt weighted towards active compounds, which were near 3.1% of everything screened.

SMILES	GSIS activator	miR-122 sensor	Env fusion inh	F508del corr	Ecoli rRNA inh	Cneo AK release
Cn1c(NC(=O)C[n+]2cc(-c3ccc(F)cc3)n3c2CCC3)cc(=O)n(C)c1=O	5	2	.	.	.	.
Cc1ccc(S(=O)(=O)Nc2ccccc2-c2ccccc2)cc1	.	161*	41	.	.	-2
COc1ccc(OC)c(C(=O)c2ccc(C(=O)c3cc(OC)ccc3OC)cc2)c1	17	12	.	0	11	-5
O=C(Nc1ccc(F)cc1)Nc1ccc(N2CCOCC2)c2nonc12	1	.	-20	11*	3	.
Cc1ccc(S(=O)(=O)Nc2ccc3c(c2)C(=O)N([C@@H](C)CO)C[C@@H](C)[C@H](CN(C)Cc2ccc(C(=O)O)cc2)OCCCC[C@H](C)O3)cc1	7	4[16.7 µM]	23[16.7 µM]	-2	1	3
COc1ccc2c3c(n(C)c2c1)[C@H](CO)NCC31CCN(Cc2cc(-c3ccccc3)on2)CC1	12	.	.	12*	1	.
CCOc1ccc(-c2cc(C(=O)N3CCN(c4ccccn4)CC3)c3ccccc3n2)cc1	10	3	.	12*	8	-16
Cn1cnc(S(=O)(=O)N2CC[C@@H]3[C@H]2c2cc(C4=CCCCC4)ccc2N[C@@H]3CO)c1	-15	.	.	.	-2	.
O=C(CN1CCOCC1)N[C@H]1CC[C@H](CCn2cc(C3CCCC3)nn2)O[C@H]1CO	11	.	.	-1	-1	.
Cc1cccc(NC(=O)CSc2nc3ccccc3nc2N2CC(C)OC(C)C2)c1 (stereo not given)	.	2	.	3	3	0
O=C(Nc1ccno1)Nc1ccc(Cl)cc1Cl	.	.	-66	-1	-30*	.
CCc1cccc(NC(=S)Nc2cccc3ccccc23)c1	21	14	-32	2	-25*	14
COc1ccc(CNC(=O)CN(C)S(=O)(=O)c2ccc(Br)s2)cc1	1	-4	8	0	-4	-1
CN1[C@H](CO)[C@H]2c3ccccc3N(C(=O)Nc3cc(F)ccc3F)C[C@H]21	-1	8[16.7 µM]	.	-3	-2	-4
CCOC(=O)C1=C(COC(=O)/C=C/c2ccc(Cl)cc2)NC(=O)NC1C (stereo not given)	37	7	6	2	-1	-1
C[C@H]1CCCCO[C@@H](CN(C)C(=O)C2CCCCC2)[C@@H](C)CN([C@@H](C)CO)C(=O)c2cc(NC(=O)Nc3ccc(C(F)(F)F)cc3)ccc2O1	-7	1[16.7 µM]	0[16.7 µM]	10*	0	0
C[C@H](CO)N1C[C@H](C)[C@@H](CN(C)C(=O)Nc2ccc3c(c2)OCO3)Oc2c(NC(=O)Cc3cn(C)c4ccccc34)cccc2C1=O	-13	.	.	.	-7	.
COc1ccc(NC(=O)c2ccc(CN3CCN(c4ccccc4)CC3)cc2)cc1	.	-6	.	.	.	3
CCCCCCCCN1C(=O)[C@H](CC(=O)NCc2ccc(OC)c(OC)c2)C[C@@]2(C(=O)OC)CCCCC=C12	.	.	118*	6	.	.
Cc1cc2cc(CN(Cc3ccco3)S(=O)(=O)c3c(C)ccc4nsnc34)c(=O)[nH]c2cc1C	.	-2	77*	.	.	-1
C[C@@H]1CN([C@H](C)CO)C(=O)Cc2cc(NC(=O)Cc3ccccc3)ccc2O[C@@H]1CN(C)Cc1ccc(C(=O)O)cc1	13	-4[16.7 µM]	-4[16.7 µM]	0	2	-3
CCCCN(CC)CCNC(=O)c1cc2c(-c3ccc(Cl)cc3)nn(C)c2s1	67*	3	2	1	-9	2
C[C@@H]1CCCCO[C@H](CN(C)Cc2ccc(C(F)(F)F)cc2)[C@@H](C)CN([C@@H](C)CO)C(=O)c2cc(NC(=O)C3CCCCC3)ccc2O1	-19	-5[16.7 µM]	32[16.7 µM]	1	-2	3
O=[N+]([O-])c1cccc(S(=O)(=O)Nc2nc3ccccc3nc2Nc2cccc(S(=O)(=O)N3CCCCC3)c2)c1	-25	.	72*	.	5	.
COc1ccc(C(=O)Nc2ccc3ccccc3c2)cc1OC	-5	-5	-104	2	-2	0
SMILES	GSIS activator	miR-122 sensor	Env fusion inh	F508del corr	Ecoli rRNA inh	Cneo AK release
COc1cc(C(=O)C(=O)c2ccc(OC)c(OC)c2)ccc1O	45*	-6	-35	5	-5	.
C[C@H](CO)N1C[C@H](C)[C@H](CN(C)Cc2ccc(C(=O)O)cc2)Oc2ccc(NC(=O)Cc3ccccc3)cc2CC1=O	16	-4[16.7 µM]	-5[16.7 µM]	2	1	-4
O=C1CCC(CCc2nc3ccccc3[nH]2)(c2ccccc2)C(=O)N1 (stereo not given)	27	-1	-10	11*	-6	-1
CCOC(=O)N1CCN(C(=O)C2CCC(=O)N(CCCc3ccccc3)C2)CC1 (stereo not given)	0	1	-8	1	6	2
Cc1ccc(NC(=O)CNCc2cccs2)c(Br)c1	-10	-4	-15	-2	-27*	-3
CCOc1ccc(/C=C2/Sc3ccc(C(=O)NCC4CCCO4)cc3N(C)C2=O)cc1OC (stereo not given)	40*	-19	7	0	-19	0
CC(C)(C)NC(=O)C1C(c2ccc(C(F)(F)F)cc2)=Nc2ccccc2N1C(=O)c1cccc(C(F)(F)F)c1 (stereo not given)	-32	.	67*	-2	.	.
O=C(Nc1ccc(C(F)(F)F)cc1)N1C[C@@H]2N[C@H](C1)C2c1ccc(-c2ccccc2)cc1 (stereo not given in full)	755*!	.	.	-10	-55	.
NC(=O)Cn1cc(/C=N\NS(=O)(=O)c2ccc(F)cc2)c2ccccc21	13	135*	-2	0	7	-1
C[C@H](CO)N1C[C@H](C)[C@@H](CN(C)C(=O)Nc2cccc3ccccc23)OCCCC[C@H](C)Oc2ccc(NS(=O)(=O)c3ccccc3)cc2C1=O	4	-9[16.7 µM]	32[16.7 µM]	-3	4	-6
CCS(=O)(=O)N1CC2(CN(Cc3ccccc3OC)[C@@H](CO)c3c2c2ccc(OC)cc2n3C)C1	2	.	.	.	-3	.
O=C(OCC12CC3CC(CC(C3)C1)C2)c1ccc(NCc2cc(O)ccc2O)cc1	157*	.	-29	0	1	.
CC(=O)Nc1ccc2c(c1)C(=O)c1ccccc1C2=O	-3	3	-465	.	.	-4
CCOC(=O)CCC(=O)O[C@H]1[C@H](O[C@@H]2[C@@H](C)[C@H](O[C@H]3C[C@@](C)(OC)[C@@H](O)[C@H](C)O3)[C@@H](C)C(=O)O[C@H](CC)[C@@](C)(O)[C@H](O)[C@@H](C)C(=O)[C@H](C)C[C@@]2(C)O)O[C@H](C)C[C@@H]1N(C)C	.	-7	-9	0	.	2
CCN(CC)S(=O)(=O)c1ccc(NC=C(C#N)C#N)cc1	-13	-21	-11	-1	3	-1
C[C@@H](NC(=O)[C@@H]1[C@@H](CO)[C@@H]2Cn3c(cccc3=O)[C@@H]2N1CC1CCCC1)c1ccccc1	17	.	.	.	-4	-3
O=C(/C=C\c1cn(-c2ccccc2)nc1-c1ccccc1)Nc1nccs1	47*	.	0	.	.	.
Cc1ccccc1S(=O)(=O)N1CC[C@@H]2[C@@H](CO)N(C)c3ccc(-c4ccccc4)cc3[C@@H]21	0	102*[16.7 µM]	.	1	1	-4
C[C@@H]1CCCCO[C@H](CN(C)S(=O)(=O)c2ccccc2)[C@@H](C)CN([C@H](C)CO)C(=O)c2cc(NC(=O)CCC(F)(F)F)ccc2O1	1	2[16.7 µM]	1[16.7 µM]	0	3	0
Cc1nc2ccccc2c2nc(NC(=O)C(F)(F)F)nn12	50*	-4	2	-1	2	-3
